From PubChem BioAssay
Myeloid diff MLP: induction of myeloid progenitor differentiation, primary screen, cell-based, flow cytometry, MLPCN library | ER-HoxA9 myeloid progenitors, lysozyme-GFP differentiation | calls only at 10 µM | hit rate 1% among 360,000 | AID 624256, 2012;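 active = normalized GFP-positive differentiation at or above the plate's own cutoff, the solvent-only control mean plus 3 SD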;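 also: cells exposed to compound for four days before flow analysis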
ABCB6 inh 2: ABCB6 transporter inhibitors, primary screen, K562-ABCB6 cells, flow cytometry, MLPCN library | ATP-binding cassette sub-family B member 6 (Homo sapiens), Q9NP58 | K562-ABCB6 porphyrin accumulation, 1 h; stronger effect = lower value | fluorescence ratio to DMSO, % at 10 µM | hit rate 0.19% among 360,000 | AID 602162, 2011;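 active = fluorescence ratio to DMSO below 75%, the collection mean minus 3 SD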;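 also: signal is porphyrin accumulated inside mitochondria; lower ratio means ABCB6 inhibition with less porphyrin fluorescence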
Target sequence (Q9NP58 whole entry, looked up): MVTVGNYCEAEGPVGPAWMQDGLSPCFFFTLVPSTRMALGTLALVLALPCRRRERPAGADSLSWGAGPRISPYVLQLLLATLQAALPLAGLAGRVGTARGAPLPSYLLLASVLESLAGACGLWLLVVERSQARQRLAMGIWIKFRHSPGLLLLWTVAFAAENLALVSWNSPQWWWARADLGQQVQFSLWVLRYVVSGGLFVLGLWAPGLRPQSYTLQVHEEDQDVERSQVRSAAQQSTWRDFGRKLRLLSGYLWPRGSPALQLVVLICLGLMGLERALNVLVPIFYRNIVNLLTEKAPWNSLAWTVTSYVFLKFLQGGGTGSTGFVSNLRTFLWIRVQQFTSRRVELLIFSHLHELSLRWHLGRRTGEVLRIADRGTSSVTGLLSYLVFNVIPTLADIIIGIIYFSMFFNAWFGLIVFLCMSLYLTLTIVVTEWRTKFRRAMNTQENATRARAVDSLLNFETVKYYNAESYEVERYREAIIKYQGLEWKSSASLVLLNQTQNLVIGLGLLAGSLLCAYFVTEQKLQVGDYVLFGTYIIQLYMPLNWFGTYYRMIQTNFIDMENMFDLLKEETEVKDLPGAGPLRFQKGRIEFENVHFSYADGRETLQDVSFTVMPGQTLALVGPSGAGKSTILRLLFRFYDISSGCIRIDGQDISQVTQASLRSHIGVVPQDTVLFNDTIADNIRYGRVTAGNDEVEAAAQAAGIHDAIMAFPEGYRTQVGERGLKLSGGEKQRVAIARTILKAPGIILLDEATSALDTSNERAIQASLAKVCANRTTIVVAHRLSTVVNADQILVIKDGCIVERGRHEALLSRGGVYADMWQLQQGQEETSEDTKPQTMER
Xi reactivation: activators of inactive X chromosome reactivation, primary screen, imaging, XiGFP fibroblasts, GFP high-content imaging, set 2; XiGFP mouse fibroblasts, % GFP-positive cells imaging, 3 d; cells co-treated with 5-aza-dC sensitizer; scaled so ellipticine positive control = 100%; activation, % at 7.58 µM; hit rate 0.055% among 360,000; AID 743238, 2013;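 active = mean normalized replicate activation at least 10% and every replicate at or above 10%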
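Schedule: 3 d treatment, 15 min room-temperature fixation; system: 68-5-11 XiGFP fibroblast line; buffer or medium: DMEM plus 5-aza-dC sensitizer; control set: ellipticine 6 µM positive control; compound: one concentration, pinned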
ABCB6 blocker 1: ABCB6 transporter inhibitors, confirmation, K562-ABCB6 cells, flow cytometry, cherry pick 1; shares compounds with ABCB6 inh 2; K562-ABCB6 porphyrin accumulation, 1 h; stronger effect = lower value; ratio response (% of DMSO), % at 10 µM; 700 tested, under 10 active;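 active = repeat-averaged ratio response below 75% of DMSO, the collection mean minus 3 SD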;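 also: median porphyrin fluorescence at 575 nm with 488 nm excitation from mitochondria; lower ratio means less porphyrin signal so ABCB6 inhibition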
K562 vector FC: empty-vector K562 compound effect – cell-based, flow cytometry, cherry pick set 2, counter-screen for ABCB6 inhibitor project, dose response; shares compounds with ABCB6 inh 2; K562 empty-vector cells, flow cytometry fluorescence, 1 h; percent response (fluorescence), % at 100 µM; 25 tested, under 10 active; AID 624484, 2012;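 active = compounds whose half-maximal effective concentration is below 100 µM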
Large screens that a line does not name were inactive (follow-up assays come after a bar, where shown). The entries come from a sample that favours hits as a whole.

COc1cc(OC)cc(OCC(O)Cn2ccnc2)c1 (stereo not given)	none (no result: Xi reactivation)
C[C@@H]1CN([C@H](C)CO)S(=O)(=O)c2ccc(C#Cc3ccc(F)cc3)cc2O[C@H]1CN(C)C(=O)CN(C)C	none (no result: Myeloid diff MLP, ABCB6 inh 2)
CCCc1nnc(NC(=O)c2nc(S(=O)(=O)Cc3cccc(C)c3)ncc2Cl)s1	none | K562 vector FC inactive
O=C(O)CC(C(=O)O)N1C(=O)/C(=C/c2ccc(-c3nc4ccccc4s3)o2)SC1=S (stereo not given)	none (no result: Xi reactivation)
COc1ccc(NC(=O)CN2CCCCCC2)cc1OC	ABCB6 inh 2 73 | ABCB6 blocker 1 inactive
CN1C(=O)c2cc(NC(=O)c3cscn3)ccc2OC[C@H]2O[C@H](CC(=O)NCC3CC3)CC[C@@H]21	none (no result: Myeloid diff MLP, ABCB6 inh 2)
Cc1ccc(-c2nnc(N)s2)cc1	ABCB6 inh 2 69 | ABCB6 blocker 1 inactive
CC(=O)Nc1ccc(NC(=O)CSCCc2ccccn2)cc1	none (no result: Xi reactivation)
COc1ccc(NS(=O)(=O)c2ccc3[nH]c(=O)[nH]c3c2)cc1	none
O=C(N/N=C\c1ccc(-c2ccc([N+](=O)[O-])cc2)o1)c1ccc2c(c1)OCO2	none (no result: Xi reactivation)
Cc1cccc(CS(=O)(=O)c2ncc(Cl)c(C(=O)Nc3c(C)cccc3C)n2)c1	none | ABCB6 blocker 1 inactive
C[C@@H]1CN([C@H](C)CO)C(=O)c2cc(C3=CCCCC3)cnc2O[C@@H]1CN(C)S(=O)(=O)c1cn(C)cn1	none (no result: Myeloid diff MLP, ABCB6 inh 2)
N#CC(C#N)=C1C=C2C=C(N3CCCCCC3)CCC2CC1 (stereo not given)	Xi reactivation inconclusive
Cc1nnc(NC(=O)c2nc(S(=O)(=O)Cc3ccccc3)ncc2Cl)s1	none | K562 vector FC inactive
CCOC(=O)CC1C(=O)NCCN1S(=O)(=O)c1ccc(F)cc1 (stereo not given)	none
O=C(CN1CCCCC1)Nc1cccc(Br)c1	ABCB6 inh 2 69 (no result: Xi reactivation) | ABCB6 blocker 1 inactive
O=C(C[C@H]1CC[C@@H]2[C@H](COC[C@@H](O)CN2C(=O)c2ccncc2)O1)NC1Cc2ccccc2C1	none (no result: Myeloid diff MLP, ABCB6 inh 2)
O=C(Nc1cccc(Cl)c1)c1ccc(NCCCN2CCOCC2)c([N+](=O)[O-])c1	none (no result: Xi reactivation)
Cc1c(C(=O)N(Cc2ccccc2)Cc2cccs2)cnn1-c1ccc(Cl)cc1	ABCB6 inh 2 14 | ABCB6 blocker 1 inactive
C[C@H](CO)N1C[C@H](C)[C@@H](CN(C)S(C)(=O)=O)Oc2c(NC(=O)CCC(F)(F)F)cccc2C1=O	none (no result: Myeloid diff MLP, ABCB6 inh 2)
C[C@@H]1CN([C@@H](C)CO)C(=O)c2cc(NC(=O)NC3CCCCC3)ccc2O[C@H]1CN(C)S(=O)(=O)c1cn(C)cn1	none (no result: Myeloid diff MLP, ABCB6 inh 2)
CCc1ccccc1NC(=O)CCCSc1nc2ccccc2s1	ABCB6 inh 2 72 | ABCB6 blocker 1 inactive
CO[C@@H]1CN(C)C(=O)c2ccc(NC(=O)C3CCOCC3)cc2OC[C@@H](C)N(C(C)=O)C[C@H]1C	none (no result: Myeloid diff MLP, ABCB6 inh 2)
C[C@H](CO)N1C[C@H](C)[C@H](CN(C)Cc2ccncc2)Oc2cc(C#C[C@@H](C)O)ccc2S1(=O)=O	none (no result: Myeloid diff MLP, ABCB6 inh 2)
O=C1c2cccc3cc([N+](=O)[O-])cc(c23)C(=O)N1CCN1CCCC1	Myeloid diff MLP inconclusive
CC(C)NC(=O)Nc1ccc2c(c1)C(=O)N(C)[C@@H]1CC[C@H](CC(=O)NC3CCCCC3)O[C@@H]1CO2	none (no result: Myeloid diff MLP, ABCB6 inh 2)
CCOC(=O)N1CCN(CC(=O)Nc2ccc(C)cc2)CC1	ABCB6 inh 2 72 (no result: Xi reactivation) | ABCB6 blocker 1 inactive
CC(=O)N1CC(=O)N2[C@@H](CO)[C@H](c3ccc(-c4ccncc4)cc3)[C@@H]2C1	none (no result: Myeloid diff MLP, ABCB6 inh 2)
O=C(c1cccnc1)N1CC2(C1)[C@@H](c1ccccc1)[C@H](CO)N2C(=O)c1cccnc1	none (no result: Myeloid diff MLP, ABCB6 inh 2)
C[C@@H]1CCCCO[C@@H](CN(C)Cc2ccc3c(c2)OCO3)[C@@H](C)CN([C@@H](C)CO)C(=O)c2cc(NC(=O)NC3CCCCC3)ccc2O1	none (no result: Myeloid diff MLP, ABCB6 inh 2)
Cc1cccc(S(=O)(=O)N[C@@H]2CC[C@@H](CCn3cc(-c4ccccn4)nn3)O[C@H]2CO)c1	none (no result: Myeloid diff MLP, ABCB6 inh 2)
CC(=O)N(C)C[C@H]1Oc2cc(C#CC3CC3)ccc2S(=O)(=O)N([C@@H](C)CO)C[C@H]1C	none (no result: Myeloid diff MLP, ABCB6 inh 2)
C[C@H]1CN([C@@H](C)CO)C(=O)c2cc(NC(=O)Cn3cnnn3)ccc2O[C@@H]1CN(C)C	none (no result: Myeloid diff MLP, ABCB6 inh 2)
C[C@H]1CN([C@@H](C)CO)C(=O)Cc2cc(NS(C)(=O)=O)ccc2O[C@H]1CN(C)S(=O)(=O)c1ccc(Cl)cc1	none (no result: Myeloid diff MLP, ABCB6 inh 2)
O=C(Nc1cccc2cccnc12)c1ccc2c(c1)OCCO2	ABCB6 inh 2 43 (no result: Xi reactivation) | ABCB6 blocker 1 inactive
Cc1cc(C)c(C#N)c(N2CCN(Cc3ccccc3)CC2)n1	ABCB6 inh 2 47 (no result: Xi reactivation) | ABCB6 blocker 1 inactive
O=C(COC(=O)CSc1ccc2ccccc2c1)NCc1ccc2c(c1)OCO2	ABCB6 inh 2 65 | ABCB6 blocker 1 inactive
CC(=O)N1CCN(C(=O)c2ccc(OC3CCN(Cc4ccccn4)CC3)cc2)CC1	none
NC(=O)C(c1ccc(Cl)cc1)c1ccc(Sc2ccccc2)nn1 (stereo not given)	ABCB6 inh 2 73 (no result: Xi reactivation) | ABCB6 blocker 1 inactive
O=C(Nc1cccc(Oc2ccccc2)c1)C1Cc2c(-c3ccccc3)ccnc2O1 (stereo not given)	none | ABCB6 blocker 1 inactive
C[C@@H]1CN([C@H](C)CO)C(=O)c2cc(NC(=O)c3ccccc3)ccc2O[C@@H](C)CCCCO[C@H]1CN(C)C(=O)Nc1ccc2c(c1)OCO2	none (no result: Myeloid diff MLP, ABCB6 inh 2)
COc1ccc(CCn2c(=N)c(C(=O)NCC3CCCO3)cc3c(=O)n4ccccc4nc32)cc1 (stereo not given)	Myeloid diff MLP inconclusive
CCOC(=O)N1CCN(CCC(=O)Nc2ccc(C)cc2)CC1	none (no result: Xi reactivation)
C[C@@H]1CN([C@H](C)CO)C(=O)c2cc(NC(=O)CCC(F)(F)F)ccc2O[C@@H]1CN(C)CC1CC1	none (no result: Myeloid diff MLP, ABCB6 inh 2)
CCOC(=O)C1CCN(S(=O)(=O)c2ccc(OCC)cc2)CC1	none (no result: Xi reactivation) | ABCB6 blocker 1 inactive
Cc1cccc(C)c1NC(=O)c1nc(S(=O)(=O)Cc2ccccc2)ncc1Cl	none | K562 vector FC inactive
O=C1/C(=C\c2cccc(O)c2)SC(=S)N1Cc1ccccc1	none
Cc1cccc(C(C)C)c1NC(=O)COC(=O)CCC(=O)N(CC(C)C)c1c(N)n(CC(C)C)c(=O)[nH]c1=O	none | ABCB6 blocker 1 inactive
Cc1noc(C)c1NC(=O)N(C)C[C@H]1Oc2c(NC(=O)c3cnccn3)cccc2C(=O)N([C@H](C)CO)C[C@@H]1C	none (no result: Myeloid diff MLP, ABCB6 inh 2)
COc1cccc(NC(=O)N2CC(=O)N3[C@@H](CO)[C@H](c4ccc(C#CC5CCCC5)cc4)[C@@H]3C2)c1	none (no result: Myeloid diff MLP, ABCB6 inh 2)
COCC1CCCN(C(=O)c2ccc(OC3CCN(Cc4ccccn4)CC3)cc2)C1 (stereo not given)	ABCB6 inh 2 12 | ABCB6 blocker 1 inactive
NC(=O)c1ccc(NCCc2cccs2)cc1	none
C[C@H]1CN([C@@H](C)CO)C(=O)Cc2cc(NC(=O)Nc3ccccc3)ccc2O[C@@H]1CN(C)C(=O)Nc1ccccc1	none (no result: Myeloid diff MLP, ABCB6 inh 2)
